Source: ChEMBL document CHEMBL4834423, “Discovery of AG-270, a First-in-Class Oral MAT2A Inhibitor for the Treatment of Tumors with Homozygous MTAP Deletion” (J Med Chem, 2021)
pIC50, pKd: −log10 of the molar value. ≈ marks a conversion by molar mass, not a printed value. Calls of active or inactive are those of the source. The rule behind the calls is not given here.

Columns and labels:
[1] = target: T1, S-adenosylmethionine synthase isoform type-2 (Homo sapiens, UniProt P31153); experiment: Inhibition of recombinant human MAT2A expressed in baculovirus infected Sf9 cells assessed as S-adenosyl methionine production using L-methionine as substrate incubated for 60 mins followed by substrate addition and measured after 60 mins; settings: for pIC50: read-out: IC50; for IC50: sf9
Target sequence in this assay (P31153 whole entry, canonical isoform): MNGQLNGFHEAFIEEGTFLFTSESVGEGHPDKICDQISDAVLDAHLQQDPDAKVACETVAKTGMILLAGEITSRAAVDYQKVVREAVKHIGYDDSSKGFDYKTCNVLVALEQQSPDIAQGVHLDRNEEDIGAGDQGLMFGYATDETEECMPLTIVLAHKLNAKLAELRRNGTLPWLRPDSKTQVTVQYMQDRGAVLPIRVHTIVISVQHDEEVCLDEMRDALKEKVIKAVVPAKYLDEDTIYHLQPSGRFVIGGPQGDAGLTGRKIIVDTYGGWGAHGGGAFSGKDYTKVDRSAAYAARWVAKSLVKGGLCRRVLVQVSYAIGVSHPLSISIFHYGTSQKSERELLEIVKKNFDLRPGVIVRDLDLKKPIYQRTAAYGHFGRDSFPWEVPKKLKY

[2] = target: T1, S-adenosylmethionine synthase isoform type-2; experiment: Inhibition of recombinant human MAT2A expressed in baculovirus infected Sf9 cells assessed as S-adenosyl methionine production using L-methionine as substrate incubated for 60 mins followed by substrate addition and measured after 60 mins relative to control; parameters: concentration or dose not given beside the values
Target sequence in this assay (P31153 whole entry, looked up, canonical isoform): as the sequence (P31153 whole entry, canonical isoform) above

[3] = system: HCT-116; experiment: cells; settings: Homo sapiens, HCT-116, 96 h
[4] = cells; settings: Homo sapiens, HCT-116, 72 h
[5] = Stability in human liver microsomes assessed as extraction ratio; format: ADME, Microsome; settings: read-out: ERH
[6] = Solubility of compound at pH 2; format: physicochemical; settings: buffer
[7] = Solubility of compound at pH 7.4; format: physicochemical; settings: buffer
[8] = Plasma protein binding in human by ultracentrifugation; format: ADME, cell-free; settings: read-out: PPB (converted)
Summary of the method: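 Human plasma protein binding was determined by ultracentrifugation.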

[9] = Cmax in MTAP-null KP4 cells xenografted mouse measured in tumor treated po twice daily; format: ADME, organism-based, Neoplasm; parameters: route oral
Summary of the method: (§1)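 KP4 MTAP-null xenograft-bearing mice dosed orally twice daily. Cmax was determined in plasma (ng/mL) and tumor (ng/g) after 3 b.i.d. doses.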

[10] = Plasma protein binding in mouse by ultracentrifugation; format: ADME, cell-free; settings: read-out: PPB (converted)
[11] = AUC (0 to 12 hrs) in MTAP-null KP4 cells xenografted mouse plasma treated po twice daily; format: ADME, organism-based; parameters: time < 12 hr, route oral; settings: in vivo
[12] = AUC (0 to 12 hrs) in MTAP-null KP4 cells xenografted mouse measured in tumor treated po twice daily; format: ADME, organism-based, Neoplasm; parameters: time < 12 hr, route oral; settings: in vivo
[13] = Protein binding in human plasma assessed as unbound fraction; format: ADME, cell-free
[14] = Cmax in MTAP-null KP4 cells xenografted mouse plasma treated po twice daily; format: ADME, organism-based; parameters: route oral; summary of the method: as §1
[15] = Efflux ratio of apparent permeability from basolateral side to apical side over apical side to basolateral side in human Caco-2 cells; format: ADME, cell-based
[16] = Permeability from apical to basolateral side in human Caco-2 cells; format: ADME, cell-based; settings: read-out: permeability
[17] = target: T1, S-adenosylmethionine synthase isoform type-2; experiment: Inhibition of MAT2A (unknown origin) enzymatic assay
Target sequence in this assay (P31153 whole entry, canonical isoform): as above

[18] = target: T1, S-adenosylmethionine synthase isoform type-2; experiment: Binding affinity to MAT2A (unknown origin) by surface plasmon resonance assay
Summary of the method: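 SPR: His-tagged MAT2A was captured on CM5 chips via covalently coupled penta-anti-His IgG (~16 000 RU), to a capture level of ~7500 RU.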
Target sequence in this assay (P31153 whole entry, canonical isoform): as above

pIC50 [1]	inhibition [2]	hepatic extraction ratio [5]	further results	SMILES
6.80	85%			Cc1[nH]c2c(N3CCCCC3)c(-c3ccccc3)nn2c(=O)c1-c1cscn1
8.15	85%	0.13	pIC50 [3]: 6.10; pIC50 [4]: 7.60	COc1ccc(-c2c(Nc3ccccn3)[nH]c3c(-c4ccccc4)c(-c4ccccc4)nn3c2=O)cc1
5.94	84%		pIC50 [3]: 4.09; pIC50 [4]: 6.23	Cc1cc(=O)n2nc(-c3ccccc3)c(C3=CCCC3)c2[nH]1
7.55	95%		pIC50 [3]: 6.39; pIC50 [4]: 7.80	COc1ccc(-c2c(Nc3cnccn3)[nH]c3c(C4=CCCCC4)c(-c4ccccc4)nn3c2=O)cc1
6.17	88%			Cc1cc(=O)n2nc(-c3ccccc3)c(C3CCCC3)c2[nH]1
8.40	88%	0.7		CCOC(=O)c1nnc(Nc2[nH]c3c(-c4ccccc4)c(-c4ccccc4)nn3c(=O)c2-c2ccc3ncccc3c2)o1
6.59	85%		pIC50 [3]: 4.14; pIC50 [4]: 6.97; solubility [6]: < 0.5 µM; solubility [7]: < 0.5 µM	Cc1cc(=O)n2nc(-c3ccccc3)c(C3=CCCCC3)c2[nH]1
7.89	94%	0.36	pIC50 [3]: 3.05; pIC50 [4]: 8.10	COc1ccc(-c2c(Nc3cc[nH]n3)[nH]c3c(-c4ccccc4)c(-c4ccccc4)nn3c2=O)cc1
6.59	86%		solubility [6]: 61 µM (≈ 18.8 µg/mL); solubility [7]: 13 µM (≈ 4.01 µg/mL)	Cc1cc(=O)n2nc(-c3ccccc3)c(N3CCCCC3)c2[nH]1
4.10	63%			Cc1cc(=O)n2nc(-c3nccs3)c(-c3ccccc3)c2[nH]1
7.35	92%	0.79		Cc1[nH]c2c(N3CCCCC3)c(-c3ccccc3)nn2c(=O)c1-c1ccc2[nH]cnc2c1
7.01	95%	0.16	fraction unbound [8]: < 0.001; Cmax [9]: 32300 ng/g; solubility [6]: 67 µM (≈ 28.7 µg/mL); solubility [7]: 15 µM (≈ 6.43 µg/mL); fraction unbound [10]: 0.0003; AUC [11]: 1650000 ng·h/g; AUC [12]: 372000 ng·h/g; fraction unbound [13]: 0.0003; Cmax [14]: 179 µg/mL; efflux ratio [15]: 6; Papp A→B [16]: 6.75 ×10⁻⁶ cm/s	Cc1[nH]c2c(-c3ccccc3)c(-c3ccccc3)nn2c(=O)c1-c1ccc2ncccc2c1
			IC50 [1]: Not Active	Nc1cc(=O)n2nc(-c3ccccc3)c(-c3ccccc3)c2[nH]1
			pIC50 [17]: 3.21	Cc1cc(=O)n2nc(C)c(-c3ccccc3)c2[nH]1
6.82	93%			Cc1[nH]c2c(N3CCCCC3)c(-c3ccccc3)nn2c(=O)c1-c1ccccc1
6.18	59%			Cc1cc(=O)n2nc(-c3ccccc3)c(C3CCCCC3)c2[nH]1
5.44	54%			CCc1cc(=O)n2nc(-c3ccccc3)c(-c3ccccc3)c2[nH]1
5.72	76%			Cc1cc(=O)n2nc(-c3cccc(F)c3)c(-c3ccccc3)c2[nH]1
5.82	65%			Cc1cc(=O)n2nc(-c3ccco3)c(-c3ccccc3)c2[nH]1
6.57	88%			O=c1cc(Nc2cc[nH]n2)[nH]c2c(-c3ccccc3)c(-c3ccccc3)nn12
8.15	93%	0.26	pIC50 [3]: 6.28	O=c1c(-c2ccc(O)cc2)c(Nc2cc[nH]n2)[nH]c2c(-c3ccccc3)c(-c3ccccc3)nn12
7.96	93%	0.51	pIC50 [3]: 6.37; pIC50 [4]: 7.82	CCOC(=O)n1ccc(Nc2[nH]c3c(-c4ccccc4)c(-c4ccccc4)nn3c(=O)c2-c2ccc(OC)cc2)n1
			IC50 [1]: Not Active	Cc1cc(=O)n2nc(C3=CCCCC3)c(-c3ccccc3)c2[nH]1

pIC50 [1]	inhibition [2]	hepatic extraction ratio [5]	further results	SMILES
6.99	66%		fraction unbound [8]: 0.0154; fraction unbound [13]: 0.0154	Cc1c(-c2ccc(O)cc2)c(=O)n2nc(-c3ccccc3)c(N3CCCCC3)c2n1C
5.88	95%			Cc1[nH]c2c(N3CCCCC3)c(-c3ccccc3)nn2c(=O)c1-c1cn[nH]c1
5.39	85%			CC(=O)Nc1cc(=O)n2nc(-c3ccccc3)c(-c3ccccc3)c2[nH]1
8.00	94%	0.11	pIC50 [3]: 6.09; pIC50 [4]: 7.19	COc1ccc(-c2c(Nc3ccon3)[nH]c3c(C4=CCCCC4)c(-c4ccccc4)nn3c2=O)cc1
7.28	95%	0.88		Cc1[nH]c2c(N3CCCCC3)c(-c3ccccc3)nn2c(=O)c1-c1ccc2ncccc2c1
5.44	90%			Cc1cc(=O)n2nc(-c3ccccc3)c(-c3ccco3)c2[nH]1
6.80	91%			Cc1[nH]c2c(N3CCCCC3)c(-c3ccccc3)nn2c(=O)c1-c1ccncc1
6.92	61%		fraction unbound [8]: 0.009; fraction unbound [13]: 0.009	Cc1c(-c2ccc3ncccc3c2)c(=O)n2nc(-c3ccccc3)c(-c3ccccc3)c2n1C
7.24	91%		fraction unbound [8]: 0.001; pIC50 [4]: 7.00; fraction unbound [13]: 0.0009	Cc1[nH]c2c(N3CCCCC3)c(-c3ccccc3)nn2c(=O)c1-c1ccc(O)cc1
8.30	96%	0.56	pIC50 [3]: 7.10; pIC50 [4]: 7.68	COc1ccc(-c2c(Nc3cc[nH]n3)[nH]c3c(C4=CCCCC4)c(-c4ccccc4)nn3c2=O)cc1
7.18	93%	0.66		Cc1[nH]c2c(C3CCCCC3)c(-c3ccccc3)nn2c(=O)c1-c1ccc2ncccc2c1
7.60	96%			Cc1[nH]c2c(C3=CCCCC3)c(-c3ccccc3)nn2c(=O)c1-c1ccc2ncccc2c1
4.30	inactive			Cc1cc(=O)n2nc(-c3cn[nH]c3)c(-c3ccccc3)c2[nH]1
8.10	93%	0.83		Cc1[nH]c2c(N3CCCCC3)c(-c3ccccc3)nn2c(=O)c1-c1ccc2c(c1)OCO2
6.80	96%			Cc1[nH]c2c(C3=CCCC3)c(-c3ccccc3)nn2c(=O)c1-c1ccc2ncccc2c1
5.82	69%		pKd [18]: 4.15; pIC50 [17]: 5.82	Cc1cc(=O)n2nc(-c3ccccc3)c(-c3ccccc3)c2[nH]1
8.15	94%	0.49	pIC50 [3]: 6.28	O=c1c(-c2ccc3ncccc3c2)c(Nc2cc[nH]n2)[nH]c2c(-c3ccccc3)c(-c3ccccc3)nn12
7.08	94%	0.75		Cc1[nH]c2c(N3CCCCC3)c(-c3ccccc3)nn2c(=O)c1-c1ccc2[nH]c(N)nc2c1
5.15	79%			Cc1cc(=O)n2nc(-c3ccccc3)c(-c3ccccn3)c2[nH]1
4.78	70%			O=c1cc(Nc2ccccc2)[nH]c2c(-c3ccccc3)c(-c3ccccc3)nn12
7.48	93%	0.54		Cc1[nH]c2c(-c3ccccc3)c(-c3ccccc3)nn2c(=O)c1-c1ccc(O)cc1
8.40	92%	0.55	pIC50 [3]: 7.14; pIC50 [4]: 7.74	O=c1c(-c2ccc3ncccc3c2)c(Nc2cc[nH]n2)[nH]c2c(C3=CCCCC3)c(-c3ccccc3)nn12
4.91	92%		pIC50 [3]: 4.12; pIC50 [4]: 5.12	Cc1cc(=O)n2nc(-c3cccc(O)c3)c(-c3ccccc3)c2[nH]1
